Experimental data reported in ChEMBL document CHEMBL1949572, “Assessment of antiplatelet activity of 2-aminopyrimidines” (2012).

What was measured:
[1] = Antiplatelet activity in human whole blood assessed as inhibition of ADP-induced platelet aggregation at 10 ug/ml treated for 2 mins before ADP challenge measured after 6 mins by whole blood aggregometer; format: functional
In short: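 Whole blood diluted 1:1 with pre-warmed PBS (pH 7.4) at 37 °C. Stirred at 1000 rpm until baseline reached. Test sample or control added with 2 min incubation, then ADP (10 µM final) to start aggregation. Impedance (ohms) followed for 6 min, taken from lowest point to end of interval. Blood used within 4 h of collection; controls run between samples; three runs per assay.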

[2] = Ratio of compound to aspirin for human whole blood; format: functional, Platelet

`COc1ccc(O)c(-c2cc(-c3ccco3)nc(N)n2)c1` showed an inhibition at 10 µg/mL [1] of 1.46%.

In the case of `COc1ccc(O)c(-c2cc(-c3ccccc3Cl)nc(N)n2)c1`, the inhibition at 10 µg/mL [1] is reported as 55.1%.

With `COc1ccc(-c2cc(-c3cccc(C)c3)nc(N)n2)c(O)c1` the inhibition at 10 µg/mL [1] was 23.1%.

`COc1cccc(-c2cc(-c3ccc(OC)cc3O)nc(N)n2)c1` showed an inhibition at 10 µg/mL [1] of 51.2%.

With `COc1ccc(-c2cc(-c3cccc(Cl)c3)nc(N)n2)c(O)c1` the inhibition at 10 µg/mL [1] was 65.8%.

`COc1ccc(-c2cc(-c3ccc(Cl)cc3)nc(N)n2)c(O)c1` showed an inhibition at 10 µg/mL [1] of 8.42%.

In the case of `COc1ccc(-c2cc(-c3ccc(F)cc3)nc(N)n2)c(O)c1`, the inhibition at 10 µg/mL [1] is reported as 64%.

Work on `COc1ccc(-c2cc(-c3ccc(Cl)cc3Cl)nc(N)n2)c(O)c1` yielded an inhibition at 10 µg/mL [1] of 77.5% and a Ratio [2] of 2.

Compound `COc1ccc(-c2cc(-c3ccc([N+](=O)[O-])cc3)nc(N)n2)c(O)c1` has an inhibition at 10 µg/mL [1] of 58.5%.

`COc1ccc(O)c(-c2cc(-c3ccc(F)cc3)nc(N)n2)c1` showed an inhibition at 10 µg/mL [1] of 8.79%.

`CCOc1ccc(O)c(-c2cc(-c3ccccc3)nc(N)n2)c1` gave an inhibition at 10 µg/mL [1] of 39.9%.

`COc1ccc(-c2cc(-c3ccc(C)cc3)nc(N)n2)c(O)c1` gave an inhibition at 10 µg/mL [1] of 62.8%.

For `COc1ccc(-c2cc(-c3ccccc3)nc(N)n2)c(O)c1`, the inhibition at 10 µg/mL [1] was 42.7%.

Work on `COc1ccc(O)c(-c2cc(-c3cccc(Cl)c3)nc(N)n2)c1` yielded an inhibition at 10 µg/mL [1] of 66.8%.

For `COc1ccc(-c2cc(-c3cc(OC)ccc3O)nc(N)n2)cc1`, the inhibition at 10 µg/mL [1] was 64.3%.

`CC(=O)Oc1ccccc1C(=O)O` [ASPIRIN] gave an inhibition at 10 µg/mL [1] of 37.5%.
